Consider five compounds from ChEMBL document CHEMBL3259710, “C-ring cannabinoid lactones: a novel cannabinergic chemotype” (ACS Med Chem Lett, 2014).

A value given as a limit tells only on which side of the number the result lay.

For series [1], the target named is T1, Cannabinoid receptor 1 (Rattus norvegicus, UniProt P20272). As to the kind of experiment: Displacement of [3H]CP55940 from rat brain CB1 receptor. An outline of the steps: (§1)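 Competition binding against [3H]CP-55,940. CB1 membranes came from rat brain; CB2 membranes came from HEK293 cells expressing mouse or human CB2. Ki was taken from competition curves by nonlinear regression. Three independent experiments were run in duplicate, and Ki is the mean of the three.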
T1 sequence (P20272 whole entry): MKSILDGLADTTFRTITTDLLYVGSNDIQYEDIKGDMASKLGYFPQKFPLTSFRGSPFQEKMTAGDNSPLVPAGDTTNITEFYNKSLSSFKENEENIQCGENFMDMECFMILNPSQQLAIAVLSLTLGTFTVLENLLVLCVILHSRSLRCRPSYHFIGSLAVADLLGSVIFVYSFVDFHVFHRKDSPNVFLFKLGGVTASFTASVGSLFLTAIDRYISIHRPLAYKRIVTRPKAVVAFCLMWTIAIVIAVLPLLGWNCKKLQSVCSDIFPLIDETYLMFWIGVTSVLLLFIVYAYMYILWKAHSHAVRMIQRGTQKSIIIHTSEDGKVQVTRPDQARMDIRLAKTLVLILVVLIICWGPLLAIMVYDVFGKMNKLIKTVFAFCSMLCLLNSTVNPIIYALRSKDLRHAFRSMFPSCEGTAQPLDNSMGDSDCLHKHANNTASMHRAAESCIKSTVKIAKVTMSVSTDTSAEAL
A general note: In a radioligand displacement assay an active substance lowers the binding of a labelled ligand.

Series [2] deals with Cannabinoid receptor 2 (Mus musculus, UniProt P47936). In words: Displacement of [3H]CP55940 from mouse […] CB2 receptor expressed in HEK293 cells. It is filed as cell-based. A digest of the protocol: as §1
Sequence of Cannabinoid receptor 2 (Mus musculus, UniProt P47936) (P47936 whole entry): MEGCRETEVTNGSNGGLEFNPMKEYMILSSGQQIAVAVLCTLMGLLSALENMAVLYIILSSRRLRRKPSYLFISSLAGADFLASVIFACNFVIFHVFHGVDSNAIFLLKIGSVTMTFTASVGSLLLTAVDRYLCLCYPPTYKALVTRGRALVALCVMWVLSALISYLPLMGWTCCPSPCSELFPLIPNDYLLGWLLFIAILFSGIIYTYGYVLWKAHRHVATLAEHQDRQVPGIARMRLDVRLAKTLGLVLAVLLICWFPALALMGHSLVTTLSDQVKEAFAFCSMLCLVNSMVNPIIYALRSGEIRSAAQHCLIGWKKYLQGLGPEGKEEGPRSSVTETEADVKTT
The target of series [3] is Cannabinoid receptor 2 (Homo sapiens, UniProt P34972). As to the kind of experiment: Displacement of [3H]CP55940 from human […] CB2 receptor expressed in HEK293 cells. It is filed as cell-based. A digest of the protocol:
as §1

Series [4] is described as follows: Selectivity ratio of Ki for mouse […] CB2 receptor to Ki for rat CB1 receptor.
A short description of series [5]: Selectivity ratio of Ki for human CB2 receptor to Ki for rat CB1 receptor.
Series [6] concerns the target T1, Cannabinoid receptor 1. As to the kind of experiment: Agonist activity at rat CB1 receptor expressed in HEK293 cells assessed as inhibition of forskolin-induced cAMP level. It is filed as functional, cell-based. (Cyclic AMP is a second messenger, typically raised through Gs and lowered through Gi signalling.)
Series [7] deals with Cannabinoid receptor 1 (Rattus norvegicus) (UniProt P20272). As to the kind of experiment: Agonist activity at rat CB1 receptor expressed in HEK293 cells assessed as maximum inhibition of forskolin-induced cAMP level. It is filed as functional, cell-based.
Sequence of Cannabinoid receptor 1 (Rattus norvegicus) (P20272 whole entry): as the sequence (P20272 whole entry) above
Series [8] in a line: Half life in mouse plasma. It is filed as ADME, cell-free. An outline of the steps: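 The compound was incubated in vitro with mouse plasma to test esterase hydrolysis to its acid metabolite. Half-life of the parent compound was determined.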

Sequence of Cannabinoid receptor 2 (Homo sapiens, UniProt P34972) (P34972 whole entry): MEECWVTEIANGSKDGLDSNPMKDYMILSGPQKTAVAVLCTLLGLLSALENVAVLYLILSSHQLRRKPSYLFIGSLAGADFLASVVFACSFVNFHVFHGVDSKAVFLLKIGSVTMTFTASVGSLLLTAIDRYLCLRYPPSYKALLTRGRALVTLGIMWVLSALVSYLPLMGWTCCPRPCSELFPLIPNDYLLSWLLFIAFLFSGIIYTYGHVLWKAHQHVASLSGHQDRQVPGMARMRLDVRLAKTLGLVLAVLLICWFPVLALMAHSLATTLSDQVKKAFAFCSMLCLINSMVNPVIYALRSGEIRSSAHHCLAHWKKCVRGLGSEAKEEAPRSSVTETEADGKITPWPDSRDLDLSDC

Turning to `CCCCCCC(C)(C)c1cc(O)c2c(c1)OC(C)(C)[C@@H]1CCC(=O)OC[C@@H]21`, the Ki (as a rule, a measure of affinity in units of concentration, obtained from inhibition or displacement) stood at 4.6 nM on Cannabinoid receptor 1 [1], 792 nM on Cannabinoid receptor 2 [2] and 52 nM at Cannabinoid receptor 2 [3]. The values for the Ratio Ki in series [4] and in series [5] were 170 and 11, respectively. Moreover, at Cannabinoid receptor 1 [6], the 50% effective concentration (EC50) (commonly the midpoint of the concentration-response curve) came to 184 nM. Besides, the inhibition (in general, how much of the control response was suppressed) in series [7] was found to be 41%.

As to `CCCCCCC(C)(C)c1cc(O)c2c(c1)OC(C)(C)[C@@H]1CCOC(=O)C[C@@H]21`, on Cannabinoid receptor 2 [3], the inhibitory constant (Ki) came out at 94 nM.

As to `CCCCCc1cc(O)c2c(c1)OC(C)(C)[C@@H]1CCC(C)=C[C@@H]21` [DRONABINOL], at Cannabinoid receptor 2 [2], the Ki turned out to be 40 nM.

Consider `CCCCCCC(C)(C)c1cc(O)c2c(c1)OC(C)(C)[C@H](CCC(=O)O)[C@H]2CO`, for which the Ki at Cannabinoid receptor 1 [1], on Cannabinoid receptor 2 [2] and on Cannabinoid receptor 2 [3] was greater than 1000 nM each time. Moreover, the half-life (in general, how long it takes for the measured level to halve) in series [8] stood at 15.1 min.

On to `CCCCCCC(C)(C)c1cc(O)c2c(c1)OC(C)(C)[C@H](CCO)[C@H]2CC(=O)O`, for which the Ki at Cannabinoid receptor 1 [1], at Cannabinoid receptor 2 [2] and on Cannabinoid receptor 2 [3] was greater than 1000 nM in each case.
